Tested on: MS2 coat protein
Test: apparent Kd, MS2 coat protein; higher = weaker binding; RNA-MaP array; FMN 200 µM where present
In short: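 Designs on Illumina sequencing-chip clusters, transcribed by stalled E. coli RNA polymerase, were exposed to SNAP-549-labelled MS2 coat protein in doubling steps from 0.7 or 1.5 nM up to 3 µM, without and then with constant ligand. The buffer held 100 mM Tris-HCl pH 7.5, 80 mM KCl, 4 mM MgCl2, BSA, DTT, yeast tRNA and Tween-20. Apparent Kd values are medians of filtered per-cluster binding-curve fits to green signal normalised to red-channel RNA signal and control-cluster median Fmax.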

[1] = designed as: OFF switch for flavin mononucleotide, no ligand
[2] = ligand present: flavin mononucleotide, designed as: OFF switch for flavin mononucleotide
[3] = designed as: ON switch for flavin mononucleotide, no ligand
[4] = ligand present: flavin mononucleotide, designed as: ON switch for flavin mononucleotide

Row | Sequence | apparent Kd [1] | apparent Kd [2] | apparent Kd [3] | apparent Kd [4]
1 | AAUUAUAUACAGAAGGAGUUAUAUUGAGUAUUACUAGGAUAUGUUCACAUGAGGAUCACCCAUGUCAUAUUGGGAUUUAUUAUA | 21.6 nM | 27.9 nM |  | 
2 | CGGGAGCCGAAGGGCGAAAGCCCACAUGAGGAUCACCCAUGUAGAAGGCGGGCCGCAACGCGGCCCGAGGAUAUACAGGCUCCA | 5.99 nM | 10.5 nM |  | 
3 | AGCAUGCAGUAGGAUAUCGAUCCACAAUAUGAACGAGAAGGACUGACAUGAGGAUCACCCAUGUGCGUCCUAGG | 16.7 nM | 16.6 nM |  | 
4 | AAGUGUAUAGGAUAUGCGUGGAAAAGGUGUAUUCACUAGCGACAUGAGGAUCACCCAUGUAGAAGGGUAUGUAA | 124 nM | 64 nM |  | 
5 | CCACGACAUGAGGAUCACCCAUGUCAGGAUAUCCCUCAUUGUAUGAAAAUACAAUGAGGGAGAAGGGACGUGAC | 33.8 nM | 31.6 nM |  | 
6 | GGUGGACAUGAGGAUCACCCAUGUGAGGAUAUCGGCUGGUGCGUGGUGGCUGGCAUCUCGAGAAGGCACAUAGU | 94.4 nM | 171 nM |  | 
7 | CAGUACUGAGGAUAUACAUGAGGAUCACCCAUGUGAAAAAGCUACGAAAGUAGCAAAUGUAGAAGGCAGUACUG | 34.3 nM | 254 nM |  | 
8 | GCGAGCAUACAGAAGGGAUCGUCGUUGCGGCUGUCAGGAUAUGUAGCUUGGCCUAAACAUGAGGAUCACCCAUGUAUAAUGCUA |  |  | 66.7 nM | 24.3 nM
9 | UAUGACAUGAGGAUCACCCAUGUCAGCGAGAAAUGAGAGUCACAGGAUAUGUUUUCGGCCGGCAGACAGAAGGGUGACCCUCAG |  |  | 7.21 nM | 6.89 nM
10 | AUGGAUAUCACAGGAUAUGCUAUGGAUACCAUAGCAGAAGGGUGAUCCAUCCUAUGUGAGCACAUGAGGAUCACCCAUGUGUCC |  |  | 123 nM | 23.1 nM
11 | AUCAGCACGUGAGGAUAUGCGUCACUGCGAAAGCAGUACGGUAAGAUCACAUGAGGAUCACCCAUGUAGAAGGCACGAGCUGAU | 16.6 nM | 38.1 nM |  | 
12 | GGUGCCAUGUAGAAGGCAGAUCUGAUUCACAUCUGAGGAUAUACAUGAGGAUCACCCAUGUAAAGGCACCGCACGAGAGUGCAA | 16.3 nM | 15 nM |  | 
13 | AGCUGUGGCCGAGGAUAUACAUCCUUUAUAACCGAUGAAUAUCAUCGGACAUGAGGAUCACCCAUGUAGAAGGCGGUCUCAGCA | 149 nM | 750 nM |  | 
14 | AGGCAAUCAGGAUAUACAUGAGGAUCACCCAUGUGUACAAAGCACAUCCGAUCUAGAUGUAGAAGGGAUAUGCA | 19.1 nM | 35.8 nM |  | 
15 | AUCAGCUCGUCAGGAUAUAUGUCACUGCGUCAGCAGUGUGGUAAGAUCACAUGAGGAUCACCCAUGUAGAAGGGACGAGCUGAU | 30.7 nM | 78.8 nM |  | 
16 | GAAAACAUAGGAUAUACAUGAGGAUCACCCAUGUUAAAAUAAAGAAAGGGAGAAAUAAGUAGAAGGAUGAAAAA | 33.8 nM | 34.2 nM |  | 
17 | GUGUAGCAAGGAUAUACAUGAGGAUCACCCAUGUGAAUAAGAUAGAAUAAGAUAAAGUGUAGAAGGUGCAGUGU | 39 nM | 34.4 nM |  | 
18 | AGCUGUGGCCGAGGAUAUCUAAAUUCUUAAAACGAAAUAUAAUCGAACAUGAGGAUCACCCAUGUAGAGAAGGCGGUCUCAGCA | 19.8 nM | 20.7 nM |  | 
19 | UUUAAUCGAAACAUGAGGAUCACCCAUGUGUUGUAAUUAACAUAGGAUAUUUGUAUACUUUUAUAAAAGAAGGAUGAUAAUACU |  |  | 17.8 nM | 13 nM
20 | GUGAAGUGAGGAUAUACGAGAGAGGCUGAACCUGGAGAGAAGUAGAAGGCACAUGAGGAUCACCCAUGUUAGGA | 39.6 nM | 30.3 nM |  | 
21 | UGCAUGCUAGGAUAUACGGGACAUUAGGGUUCGUUGUAUGGACAUGAGGAUCACCCAUGUAGAAGGAGCGUGCU | 27.4 nM | 112 nM |  | 
22 | GGGUCCGCUCGAGGAUAUAGCUGCAUGUAGUGUCCUGAGGCACAUGAGGAUCACCCAUGUGUAGGCUAGAAGGCGACGGACACU | 50 nM | 114 nM |  | 
23 | UGUCAUAUAUAGAAGGGUAGUAGGGUUUUACAUGAGGAUCACCCAUGUAUUAUAGGAUAUGUGUAAAGUUAUUAUUAAAGUAAA | 29.1 nM | 21.5 nM |  | 

Source: the EternaBench riboswitch data
